According to ChEMBL document CHEMBL3120123, “Molecular dynamics simulations and structure-based rational design lead to allosteric HCV NS5B polymerase thumb pocket 2 inhibitor with picomolar cellular replicon potency” (J Med Chem, 2014):
≈ marks a conversion by molar mass, not a printed value.

Tests used:
Hepatitis C virus [1] = assay: Antiviral activity against HCV genotype 1b infected in human HuH7 cells assessed as inhibition of viral RNA replication after 72 hrs by luciferase reporter gene assay; format: functional, organism-based, Hepacivirus hominis; details: Huh-7, 72 h
Method in brief: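 HCV genotype 1b subgenomic luciferase reporter replicon cells. EC50 taken from inhibition of replicon RNA replication, luciferase read-out, n ≥ 2; method as described in earlier work.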

[2] = Lipophilicity, log D of the compound at pH 7.4; format: physicochemical; details: buffer
[3] = Solubility of the compound in form of lyophilized, amorphous solid at pH 6.8 after 24 hrs by shake flask method; format: physicochemical; details: buffer
Method in brief: (§1)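 Lyophilized amorphous solids tested by 24 h shaking flask method; solubility given in µg/ml at pH 2 and at pH 6.8.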

[4] = Solubility of the compound in form of lyophilized, amorphous solid at pH 2 after 24 hrs by shake flask method; format: physicochemical; details: buffer; method in brief: as §1
Hepatitis C virus [5] = assay: Antiviral activity against HCV genotype 1b expressing HCV genotype 2b NS5B infected in human HuH7-J cells assessed as inhibition of viral RNA replication after 72 hrs by poliovirus internal ribosomal entry site incorporating luciferase reporter gene assay; format: functional, organism-based, Hepacivirus hominis; details: Huh-7, 72 h
Method in brief: (§2)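 Surrogate assay using chimeric gt1b subgenomic replicons that carry the NS5B polymerase gene from gt2b, 3a, 4a or 5a. Luciferase reporter sits downstream of the poliovirus IRES. EC50 is derived from inhibition of replication read by luciferase.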

Hepatitis C virus [6] = assay: Antiviral activity against HCV genotype 1b expressing HCV genotype 3a NS5B infected in human HuH7-J cells assessed as inhibition of viral RNA replication after 72 hrs by poliovirus internal ribosomal entry site incorporating luciferase reporter gene assay; format: functional, organism-based, Hepacivirus hominis; details: Huh-7, 72 h; method in brief: as §2
Hepatitis C virus [7] = assay: Antiviral activity against HCV genotype 1b expressing HCV genotype 6a NS5B infected in human HuH7-J cells assessed as inhibition of viral RNA replication after 72 hrs by real-time PCR analysis; format: functional, organism-based, Hepacivirus hominis; details: Huh-7, 72 h
Method in brief: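 Surrogate assay using a chimeric gt1b subgenomic replicon carrying the gt6a NS5B polymerase gene. Replicon RNA is quantified by RT-PCR, and EC50 is derived from inhibition of HCV RNA replication.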

[8] = Permeability across apical to basolateral side in human Caco2 cells; format: ADME, cell-based; details: Caco-2, read-out: permeability
Method in brief: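 Caco-2 monolayer permeability run with apical compartment at pH 6.0 and basolateral compartment at pH 7.4; reported in 10^-6 cm/s.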

Hepatitis C virus [9] = assay: Antiviral activity against HCV genotype 1b infected in human HuH7-J cells assessed as inhibition of viral RNA replication after 72 hrs by poliovirus internal ribosomal entry site incorporating luciferase reporter gene assay; format: functional, organism-based, Hepacivirus hominis; details: Huh-7, 72 h
Method in brief: (§3)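 Subgenomic HCV replicons (gt1a or gt1b) carrying a luciferase reporter, with the poliovirus IRES placed upstream of luciferase. EC50 is derived from inhibition of HCV RNA replication read by luciferase signal.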

Hepatitis C virus [10] = assay: Antiviral activity against HCV genotype 1b expressing HCV genotype 5a NS5B infected in human HuH7-J cells assessed as inhibition of viral RNA replication after 72 hrs by poliovirus internal ribosomal entry site incorporating luciferase reporter gene assay; format: functional, organism-based, Hepacivirus hominis; details: Huh-7, 72 h; method in brief: as §2
Hepatitis C virus [11] = assay: Antiviral activity against HCV genotype 1a infected in human HuH7-J cells assessed as inhibition of viral RNA replication after 72 hrs by poliovirus internal ribosomal entry site incorporating luciferase reporter gene assay; format: functional, organism-based, Hepacivirus hominis; details: subtype 1a, Huh-7, 72 h; method in brief: as §3
Hepatitis C virus [12] = assay: Antiviral activity against HCV genotype 1b expressing HCV genotype 4a NS5B infected in human HuH7-J cells assessed as inhibition of viral RNA replication after 72 hrs by poliovirus internal ribosomal entry site incorporating luciferase reporter gene assay; format: functional, organism-based, Hepacivirus hominis; details: Huh-7, 72 h; method in brief: as §2

Compound | EC50 (Hepatitis C virus [1]) [nM] | logD [2] | solubility thermodynamic at 24 h [3] [µg/mL] | solubility thermodynamic at 24 h [4] [µg/mL] | Papp A→B [8] [×10⁻⁶ cm/s] | further results
O=c1ncn(Cc2c(F)cc(F)cc2F)c2ccc(Oc3cccc(-c4ccccn4)c3C(F)(F)F)cc12 | 310 |  |  |  |  | 
O=c1ncn(Cc2c(F)cc(F)cc2F)c2ccc(Oc3cccc(-c4ccc5cc[nH]c5c4)c3C(F)(F)F)cc12 | 10 | 5 | < 0.1 | < 0.1 |  | 
O=c1ncn(Cc2c(F)cc(F)cc2F)c2ccc(Oc3cccc(-c4ccc5[nH]ccc5c4)c3C(F)(F)F)cc12 | 0.13 | 5.1 | < 0.1 | < 0.1 | 10.5 | EC50 (Hepatitis C virus [5]): 15 nM; EC50 (Hepatitis C virus [6]): 80 nM; EC50 (Hepatitis C virus [7]): 11 nM; EC50 (Hepatitis C virus [9]): 0.11 nM; EC50 (Hepatitis C virus [10]): 1.3 nM; EC50 (Hepatitis C virus [11]): 0.12 nM; EC50 (Hepatitis C virus [12]): 1.1 nM
O=c1ncn(Cc2c(F)cc(F)cc2F)c2ccc(Oc3cccc(-c4ccc5[nH]cnc5c4)c3C(F)(F)F)cc12 | 0.6 | 4.7 | < 0.1 | < 0.1 | 0.4 | 
O=c1ncn(Cc2c(F)cc(F)cc2F)c2ccc(Oc3ccc(-c4ccc5[nH]ccc5c4)cc3)cc12 | 4.6 | 4.4 | 0.18 (≈ 0.362 µM) | < 0.1 | 3.5 | 
O=c1ncn(Cc2c(F)cc(F)cc2F)c2ccc(Oc3ccc(-c4nc5ncccc5o4)cc3)cc12 | 490 |  |  |  |  | 
O=c1ncn(Cc2c(F)cc(F)cc2F)c2ccc(Oc3ccccc3C(F)(F)F)cc12 |  |  |  |  | 9.2 | 
Cc1cc(-c2cccc(Oc3ccc4c(c3)c(=O)ncn4Cc3c(F)cc(F)cc3F)c2C(F)(F)F)cnc1N | 6 | > 4.7 | < 0.1 | 74 (≈ 133 µM) | 1.1 | 
Cc1ccc(-c2cccc(Oc3ccc4c(c3)c(=O)ncn4Cc3c(F)cc(F)cc3F)c2C(F)(F)F)cn1 | 55 | 4.2 | < 0.1 | 180 (≈ 332 µM) |  | 
Nc1ccc(-c2cccc(Oc3ccc4c(c3)c(=O)ncn4Cc3c(F)cc(F)cc3F)c2C(F)(F)F)cn1 | 10 | 3.9 | < 0.1 | 0.3 (≈ 0.553 µM) | 4.1 | 
NC(=O)c1cccc(Oc2ccc3c(c2)c(=O)ncn3Cc2c(F)cc(F)cc2F)c1C(F)(F)F | 180 |  |  |  | 1.9 | 
O=c1ncn(Cc2c(F)cc(F)cc2F)c2ccc(Oc3cccc(-c4nc5ncccc5o4)c3C(F)(F)F)cc12 | 3.3 |  |  |  | 3 | 
O=C(Nc1ccccn1)c1cccc(Oc2ccc3c(c2)c(=O)ncn3Cc2c(F)cc(F)cc2F)c1C(F)(F)F | 6.8 |  |  |  | 1.2 | 
O=C(Nc1cccnc1)c1cccc(Oc2ccc3c(c2)c(=O)ncn3Cc2c(F)cc(F)cc2F)c1C(F)(F)F | 5.7 |  |  |  | 0.26 | 
O=c1ncn(Cc2c(F)cc(F)cc2F)c2ccc(Oc3cccc(-c4ccccc4)c3C(F)(F)F)cc12 | 450 |  |  |  |  | 
O=C(Nc1ccccc1)c1cccc(Oc2ccc3c(c2)c(=O)ncn3Cc2c(F)cc(F)cc2F)c1C(F)(F)F | 2.5 |  |  |  | 0.84 | 
